# From ChEMBL document CHEMBL1138784, “Rational design, synthesis, and biological evaluation of bis(pyrimido[5,6,1-de]acridines) and bis(pyrazolo[3,4,5-kl]acridine-5-carboxamides) as new anticancer agents” (J Med Chem, 2004)
# What was measured:
# [1] = Cytotoxicity against human H460M cancer cell line was determined after 144 hr; format: functional, cell-based; conditions: Cancer cell lines
# In short: (§1)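 MTT colorimetric assay. Cells seeded by growth characteristics and preincubated 24 h, then exposed to drug for 1 h or 144 h at 37 °C, 5% CO2. H460M, MKN45 and PC-3 were grown in RPMI 1640 with 10% FCS. HCT116 was grown in D-MEM with 10% FBS and 2 mM glutamine.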
# MKN-45 = experiment: Cytotoxicity against human MKN45 cancer cell line was determined after 144 hr; format: functional, cell-based; conditions: MKN-45, 144 h; in short: as §1
# LoVo [2] = experiment: Ratio of IC50 against sensitive LoVo cell line and that of doxorubicin resistance LoVo cell line was determined after 1 hr exposure; format: functional, Homo sapiens
# LoVo [3] = experiment: Cytotoxicity against doxorubicin resistant LoVo cell line was determined against 144 hrs; format: functional, cell-based; conditions: Homo sapiens
# In short: (§2)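 MTT assay on doxorubicin-sensitive LoVo and resistant LoVo/Dx cells, 24 h preincubation, then 1 h or 144 h drug exposure at 37 °C, 5% CO2. IC50 in nM. Resistance index is IC50 on LoVo/Dx divided by IC50 on LoVo.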
# Nucleic Acid = experiment: Binding site preference is determined as the ratio of Poly (dA-dT)2 to Poly (dG-dC)2; format: nucleic-acid assay
# In short: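 Ethidium displacement fluorometry at pH 7.0 (10 mM Na2HPO4, 10 mM NaH2PO4, 1 mM EDTA) with 1.26 μM ethidium bromide and 1 μM [poly(dA-dT)]2 or [poly(dG-dC)]2, 20 °C. Ex 546 nm, em 595 nm, drug added serially from a DMSO stock. Preference taken from the [AT]/[GC] ratio of C50 values, counted significant only below 0.7 or above 1.3.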
# SNB-19 [4] = experiment: Percent growth of CNS SNB-19 cell line was determined at 10e-5 M concentration after 48 hr of exposing; format: functional, Homo sapiens
# In short: (§3)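 NCI sulforhodamine B screen. Cells seeded by growth rate, 24 h drug-free, then 48 h exposure to 10^-8, 10^-6 or 10^-5 M. Protein-stain optical density expressed as percent growth relative to untreated control (100%); negative values indicate cell kill.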
# HCT-116 = experiment: Cytotoxicity against human HCT116 cancer cell line was determined after 144 hr; format: functional, cell-based; conditions: HCT-116, 144 h; in short: as §1
# DU-145 [5] = experiment: Percent growth of prostate DU-145 cell line was determined at 10e-6 M concentration after 48 hr of exposing; format: functional, Homo sapiens
# DU-145 [6] = experiment: Percent growth of prostate DU-145 cell line was determined at 10e-8 M concentration after 48 h of exposing; format: functional, Homo sapiens
# [7] = Percent growth of melanoma LOX IMV1 cell line was determined at 10e-5 M concentration after 48 hr of exposing; format: functional, Homo sapiens; in short: as §3
# [8] = Percent growth of melanoma LOX IMV1 cell line was determined at 10e-6 M concentration after 48 hr of exposing; format: functional, Homo sapiens; in short: as §3
# [9] = Percent growth of melanoma LOX IMV1 cell line was determined at 10e-8 M concentration after 48 hr of exposing; format: functional, Homo sapiens; in short: as §3
# PC-3 = experiment: Cytotoxicity against human PC3 cancer cell line was determined after 144 hr; format: functional, cell-based; conditions: PC-3, 144 h; in short: as §1
# [10] = Cytotoxicity against doxorubicin resistant LoVo cell line was determined against 1 hour; format: cell-based; conditions: Homo sapiens; in short: as §2
# LoVo [11] = experiment: Cytotoxicity against human LoVo cancer cell line was determined after 144 hr; format: functional, cell-based; in short: as §2
# SNB-19 [12] = experiment: Percent growth of CNS SNB-19 cell line was determined at 10e-6 M concentration after 48 hr of exposing; format: functional, Homo sapiens; in short: as §3
# SNB-19 [13] = experiment: Percent growth of CNS SNB-19 cell line was determined at 10e-8 M concentration after 48 hr of exposing; format: functional, Homo sapiens; in short: as §3
# 786-0 [14] = experiment: Percent growth of renal 786-O cell line was determined at 10e-5 M concentration after 48 hr of exposing; format: functional, Homo sapiens; in short: as §3
# 786-0 [15] = experiment: Percent growth of renal 786-O cell line was determined at 10e-6 M concentration after 48 h of exposing; format: functional, Homo sapiens; in short: as §3
# 786-0 [16] = experiment: Percent growth of renal 786-O cell line was determined at 10e-8 M concentration after 48 h of exposing; format: functional, Homo sapiens; in short: as §3
# MCF7 [17] = experiment: Percent growth of breast MCF-7 cell line was determined at 10e-6 M concentration after 48 h of exposing; format: functional, Homo sapiens
# MCF7 [18] = experiment: Percent growth of breast MCF-7 cell line was determined at 10e-8 M concentration after 48 hr of exposing; format: functional, Homo sapiens
# SW-620 [19] = experiment: Percent growth of colon SW-620 cell line was determined at 10e-5 M concentration after 48 hr of exposing; format: functional, Homo sapiens; in short: as §3
# SW-620 [20] = experiment: Percent growth of colon SW-620 cell line was determined at 10e-6 M concentration after 48 hr of exposing; format: functional, Homo sapiens; in short: as §3
# SW-620 [21] = experiment: Percent growth of colon SW-620 cell line was determined at 10e-8 M concentration after 48 hr of exposing; format: functional, Homo sapiens; in short: as §3
# NCI-H460 [22] = experiment: Percent growth of lung NCI-H460 cell line was determined at 10e-5 M concentration after 48 hr of exposing; format: functional, Homo sapiens; in short: as §3
# NCI-H460 [23] = experiment: Percent growth of lung NCI-H460 cell line was determined at 10e-6 M concentration after 48 hr of exposing; format: functional, Homo sapiens; in short: as §3
# NCI-H460 [24] = experiment: Percent growth of lung NCI-H460 cell line was determined at 10e-8 M concentration after 48 hr of exposing; format: functional, Homo sapiens; in short: as §3
# MOLT-4 [25] = experiment: Percent growth of leukemia MOLT-4 cell line was determined at 10e-5 M concentration after 48 hr of exposing; format: functional, Homo sapiens; in short: as §3
# MOLT-4 [26] = experiment: Percent growth of leukemia MOLT-4 cell line was determined at 10e-6 M concentration after 48 h of exposing; format: functional, Homo sapiens; in short: as §3
# MOLT-4 [27] = experiment: Percent growth of leukemia MOLT-4 cell line was determined at 10e-8 M concentration after 48 hr of exposing; format: functional, Homo sapiens; in short: as §3
# OVCAR-4 [28] = experiment: Percent growth of ovarian OVCAR-4 cell line was determined at 10e-5 M concentration after 48 hr of exposing; format: functional, Homo sapiens; in short: as §3
# OVCAR-4 [29] = experiment: Percent growth of ovarian OVCAR-4 cell line was determined at 10e-6 M concentration after 48 hr of exposing; format: functional, Homo sapiens; in short: as §3
# OVCAR-4 [30] = experiment: Percent growth of ovarian OVCAR-4 cell line was determined at 10e-8 M concentration after 48 hr of exposing; format: functional, Homo sapiens; in short: as §3
# DU-145 [31] = experiment: Percent growth of prostate DU-145 cell line was determined at 10e-5 M concentration after 48 hr of exposing; format: functional, Homo sapiens
# [32] = Cytotoxicity against human LoVo cancer cell line was determined after 1 hr; format: cell-based; in short: as §2
# [33] = Cytotoxicity against human H460M cancer cell line was determined after 1 hr; format: cell-based; conditions: Cancer cell lines; in short: as §1
# [34] = Cytotoxicity against human MKN45 cancer cell line was determined after 1 hr; format: cell-based; conditions: Cancer cell lines; in short: as §1
# [35] = Cytotoxicity against human HCT116 cancer cell line was determined after 1 hr; format: cell-based; conditions: HCT-116, 1 h; in short: as §1
# HT-29 = experiment: Cytotoxicity is determined as the concentration required to inhibit the growth of human colon adenocarcinoma (HT-29) cell line; format: functional, cell-based
# MCF7 [36] = experiment: Percent growth of breast MCF-7 cell line was determined at 10e-5 M concentration after 48 hr of exposing; format: functional, Homo sapiens
# [37] = Cytotoxicity against human PC3 cancer cell line was determined after 1 hr; format: cell-based; conditions: Cancer cell lines; in short: as §1
structure (smiles),measurement,setting,value
COc1ccc2c(c1)-c1nn(CCN(C)C)c3ccc(C(=O)NCCCN(C)CCCNC(=O)c4ccc5c6c(c7cc(OC)ccc7nc46)NN5CCN(C)C)c(c13)N2,IC50,[1],4.3 nM
same,IC50,MKN-45,13 nM
same,Resistance index,LoVo [2],58
same,IC50,LoVo [3],290 nM
same,Binding site preference,Nucleic Acid,5.5
same,Growth,SNB-19 [4],-37%
same,IC50,HCT-116,43 nM
same,Growth,DU-145 [5],-8%
same,Growth,DU-145 [6],70%
same,Growth,[7],-80%
same,Growth,[8],3%
same,Growth,[9],46%
same,IC50,PC-3,39 nM
same,IC50,[10],3100 nM
same,IC50,LoVo [11],5.1 nM
same,Growth,SNB-19 [12],0%
same,Growth,SNB-19 [13],47%
same,Growth,786-0 [14],-33%
same,Growth,786-0 [15],11%
same,Growth,786-0 [16],53%
same,Growth,MCF7 [17],7%
same,Growth,MCF7 [18],66%
same,Growth,SW-620 [19],-39%
same,Growth,SW-620 [20],3%
same,Growth,SW-620 [21],44%
same,Growth,NCI-H460 [22],-58%
same,Growth,NCI-H460 [23],3%
same,Growth,NCI-H460 [24],23%
same,Growth,MOLT-4 [25],-28%
same,Growth,MOLT-4 [26],-28%
same,Growth,MOLT-4 [27],19%
same,Growth,OVCAR-4 [28],-54%
same,Growth,OVCAR-4 [29],-5%
same,Growth,OVCAR-4 [30],71%
same,Growth,DU-145 [31],-21%
same,IC50,[32],53 nM
same,IC50,[33],26 nM
same,IC50,[34],51 nM
same,IC50,[35],120 nM
same,IC50,HT-29,3 nM
same,Growth,MCF7 [36],-18%
same,IC50,[37],> 100 nM
CN(C)CCn1c(=O)c2ccc(NCCCN(C)CCCNc3ccc4c(=O)n(CCN(C)C)c(=O)n5c6ccc(O)cc6c(=O)c3c45)c3c(=O)c4cc(O)ccc4n(c1=O)c23,IC50,[1],< 0.001 nM
same,IC50,MKN-45,< 0.001 nM
same,Resistance index,LoVo [2],8.3
same,IC50,LoVo [3],59 nM
same,Binding site preference,Nucleic Acid,1.7
same,Growth,SNB-19 [4],-17%
same,IC50,HCT-116,< 0.001 nM
same,Growth,DU-145 [5],-6%
same,Growth,DU-145 [6],32%
same,Growth,[7],-77%
same,Growth,[8],-50%
same,Growth,[9],20%
same,IC50,PC-3,0.01 nM
same,IC50,[10],810 nM
same,IC50,LoVo [11],3.9 nM
same,Growth,SNB-19 [12],-4%
same,Growth,SNB-19 [13],34%
same,Growth,786-0 [14],-52%
same,Growth,786-0 [15],1%
same,Growth,786-0 [16],36%
same,Growth,MCF7 [17],-1%
same,Growth,MCF7 [18],16%
same,Growth,SW-620 [19],-8%
same,Growth,SW-620 [20],10%
same,Growth,SW-620 [21],36%
same,Growth,NCI-H460 [22],-60%
same,Growth,NCI-H460 [23],-23%
same,Growth,NCI-H460 [24],11%
same,Growth,MOLT-4 [25],-60%
same,Growth,MOLT-4 [26],-37%
same,Growth,MOLT-4 [27],-4%
same,Growth,OVCAR-4 [28],-36%
same,Growth,OVCAR-4 [29],-37%
same,Growth,OVCAR-4 [30],42%
same,Growth,DU-145 [31],-42%
same,IC50,[32],98 nM
same,IC50,[33],< 0.001 nM
same,IC50,[34],< 0.001 nM
same,IC50,[35],0.06 nM
same,IC50,HT-29,< 0.1 nM
same,Growth,MCF7 [36],-32%
same,IC50,[37],2 nM
